Laboratory results published in BindingDB's records for doi:10.1016/j.bmcl.2018.04.005 (Shanghai Institute of Materia Medica, 2018).

Target: T1, Sortase family protein (Staphylococcus aureus, UniProt Q9S446)
T1 sequence (Q9S446 whole entry): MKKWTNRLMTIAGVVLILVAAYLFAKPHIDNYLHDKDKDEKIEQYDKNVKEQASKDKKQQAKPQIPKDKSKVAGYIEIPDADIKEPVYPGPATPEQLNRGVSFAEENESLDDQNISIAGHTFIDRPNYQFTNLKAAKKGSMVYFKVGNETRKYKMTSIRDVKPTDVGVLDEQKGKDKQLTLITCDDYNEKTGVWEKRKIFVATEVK
Assay: Inhibition of Staphylococcus aureus SrtA deltaN24 mutant assessed as decrease in transpeptidation of IsdA (64 to 323 residues) incubated for 1.25 hrs in presence of NH2-Gly3 nucleophile by SDS-PAGE method
Outline: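 Recombinant, affinity-purified IsdA64-323 (a natural SrtA substrate from S. aureus) is incubated with purified SrtAΔN24 and NH2-Gly3 nucleophile, with or without test compound. Cleavage at the sorting signal gives the transpeptidation product, which is resolved by SDS-PAGE. Inhibition is judged from partial or complete blockade of product formation. Used as a counter-screen against FRET false positives.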

| SMILES | IC50 |
| --- | --- |
| CC(C)=CC[C@H](O)c1cc(O)c2c(c1O)C(=O)C=CC2=O | 5 µM |
| CC(C)C=CC(=O)c1cc(O)c2c(O)ccc(O)c2c1O [5,8-Dihydroxy-2-(1-hydroxy-4-methyl-pent-3-enyl)-[1,4]naphthoquinone] | 5 µM |
